FN deposit inh – fibronectin deposition inhibition; AH1F fibroblasts, Alexa488-fibronectin deposition fluorescence, overnight; inhibition, % at 12.6 µM; 350,000 compounds, 0.086% hits; AID 743247;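 active = mean inhibition across replicates of 30% or more, regardless of how many single replicates reach that level; inconclusive = mean under 30% yet at least half of replicates reach 30%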;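 note: positive control wells lacked labelled fibronectin entirely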
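material = AH1F fibroblast monolayer depositing Alexa488-labelled fibronectin into matrix | amount = 10000 AH1F cells/well | buffer or medium = DMEM plus 2% serum, read in PBS | incubation = 1 h cell adhesion before compound, then overnight fibronectin incubation | detection = fluorescence at 485 nm excitation, 525 nm emission | evaluation = percent inhibition as loss of matrix-bound fibronectin fluorescence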
TWEAK Fn14 block – inhibitors of TWEAK-Fn14 interaction signaling. inhibition, % at 10 µM. 360,000 compounds, 2% hits. TWEAK-stimulated Fn14 reporter cells, luciferase luminescence, 8 h; in the data active = inhibition above about 50%
TROY NFkB inh – TROY signaling inhibition. 360,000 compounds, 0.98% hits. inhibition, % at 10 µM. Q293 LMP1-TROYcd NF-kB luciferase reporter, 4 h;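 active = compounds whose plate-normalised and pattern-corrected inhibition of the luciferase reporter signal at the single screening dose is 50% or more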
EWS-Fli block – EWS/Fli transcriptional activity inhibition; A673 NR0B1-luciferase reporter, viability-normalised; inhibition, % at 12.6 µM; 350,000 compounds, 0.67% hits; AID 651661;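 active = mean inhibition of at least 50% after viability correction, with every replicate also passing that limit; inconclusive = mean reaches 50% but only one of two replicates passes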;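 note: firefly luciferase signal divided by Alamar Blue viability fluorescence both relative to DMSO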
LGR2 antag – blocks bursicon-induced cAMP signaling via Drosophila LGR2; HEK293 LGR2, CRE-luciferase, bursicon-stimulated, 4 h; inhibition, % at 9.99 µM; 380,000 compounds, 0.35% hits; AID 720647;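 active = drop in luminescence signal, shown as inhibition above about 50% in the replicate tests, limit read from the data, passing the limit was not always enough; inconclusive = probably only some replicates passing the limit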;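 note: agonist challenge used bursicon conditioned medium at about half maximal strength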
Xi reactivation – activators of X-chromosome reactivation in mouse fibroblasts | AID 743238 | 360,000 compounds, 0.055% hits | activation, % at 7.58 µM | XiGFP mouse fibroblasts, % GFP-positive cells imaging, 3 d; cells co-treated with 5-aza-dC sensitizer; scaled so ellipticine positive control = 100%;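 active = mean normalized replicate activation at least 10% and every replicate at or above 10%; inconclusive = only one of the two criteria met; inactive = mean below 10% and not all replicates reach 10%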;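 note: 0% = median of on-plate neutral control wells and 100% = ellipticine 6 µM median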
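System: XiGFP fibroblasts, SV40-immortalized. Medium: DMEM plus 5-aza-dC sensitizer. Doses: single point. Timing: 3 d treatment, 15 min room-temperature fixation. Control set: ellipticine 6 µM.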
Numbers without * were called inactive; ? = inconclusive; / = no result shown. In the library only some 2.3% were active in any assay of this set; here they are far more common.

SMILES	FN deposit inh	TWEAK Fn14 block	TROY NFkB inh	EWS-Fli block	LGR2 antag	Xi reactivation
CNC(=O)c1ccc(S(=O)(=O)c2ccc(Cl)cc2)c(NC(C)=O)c1	5.1	14.0	21.0	3.6	0.5	0.2
CCOc1ccc(N(CC(=O)NC2CC3CCC2C3)S(=O)(=O)c2ccc(C)cc2)cc1 (stereo unspecified)	3.4	-12.9	-0.7	/	12.1	0.3
COc1ccc(Cn2c(/C=C/c3ccccc3)nc3ccccc32)cc1	3.8	-35.8	-48.3	/	/	/
C[C@@H]1CN([C@H](C)CO)C(=O)Cc2cc(NC(=O)CCN3CCOCC3)ccc2O[C@H]1CN(C)S(=O)(=O)c1cn(C)cn1	/	/	/	-2.5	-2.3	0.2
COc1ccc(-c2csc3ncnc(Sc4nnnn4C)c23)cc1	1.7	56.0*	28.6	-3.0	?	0.1
C[C@@H]1CN(C)C(=O)Cc2cc(NS(C)(=O)=O)ccc2O[C@@H]1CN(C)C	2.3	/	/	/	/	0.3
COC(=O)CCN1CCc2cc(N=Nc3ccc([N+](=O)[O-])cc3)ccc21	2.5	30.2	52.7*	-88.5	-80.9	0.0
C=CCOc1ccccc1CN(C(=O)CCl)c1ccc2c(c1)OCO2	2.6	26.0	-1.9	58.9*	-15.1	0.0
CC(=O)Nc1cccc2c1O[C@@H](CN(C)C(=O)NC(C)C)[C@@H](C)CN(C)C2=O	-4.6	/	/	/	/	0.1
COc1ccc(/C=N/Nc2ncnc3sc4c(c23)CCCC4)cc1OC	-3.3	89.7*	81.5*	/	13.8	-0.1
C=CCOC(=O)c1oc(COC[C@@H](NC(=O)N(C)Cc2ccccc2)c2ccccc2)c(C(=O)OC)c1C(=O)OC	/	/	/	-1.0	/	/
O=C(c1ccc2c(=O)n(Cc3ccc(Cl)cc3)c(=S)[nH]c2c1)N1CCCC1	-6.3	-25.3	2.1	/	-1.7	0.2
C[C@H](CO)N1C[C@H](C)[C@@H](CN(C)Cc2ccc(C(F)(F)F)cc2)Oc2ccc(NC(=O)c3ccncc3)cc2CC1=O	5.3	/	/	3.3	0.0	-1.3
O=C1C2C3c4ccccc4C(c4ccccc43)C2c2nc3ccccc3n21 (stereo unspecified)	/	51.5*	/	/	5.3	/
CN(CCC#N)C(=O)COC(=O)c1ccccc1C(=O)c1ccc(Cl)c([N+](=O)[O-])c1	6.1	30.1	55.3*	45.5	/	1.1
C[C@H](CO)N1C[C@H](C)[C@H](CN(C)C(=O)Cc2ccccc2)OCCCC[C@H](C)Oc2ccc(NC(=O)Nc3ccc(C(F)(F)F)cc3)cc2C1=O	/	/	/	-0.1	?	4.1
C[C@@H]1CN([C@H](C)CO)C(=O)CCCn2nncc2CO[C@@H]1CN(C)C(=O)Nc1ccc(C(C)(C)C)cc1	-8.2	/	/	-5.9	-12.7	0.0
O=C(Nc1ccccc1C(=O)Nc1nnc(C(F)(F)F)s1)c1ccccc1Cl	2.7	61.5*	66.4*	16.9	24.7	0.3
O=C(O)c1cccc(-n2cccc2/C=C2/NC(=O)N(c3cccc(Cl)c3)C2=O)c1	-5.3	58.1*	-8.4	-1.9	13.6	0.0
N/C(=N\OC(=O)c1ccccc1)c1ccccn1	3.9	96.3*	75.5*	19.6	95.4*	-0.1
O=C(/C(=C/O)N=Nc1ccccc1Cl)c1ccccc1	-0.3	58.4*	51.7*	-1.9	-13.0	0.0
C[C@@H]1CN([C@H](C)CO)C(=O)c2cc(-c3ccc(F)cc3)cnc2O[C@@H]1CN(C)CC1CCCC1	-3.5	/	/	7.0	2.6	-0.1
CC(C)CNc1ncnc2c1ncn2[C@H]1CN(Cc2ccc(-c3ccccc3)cc2)C[C@@H](CO)O1	7.9	50.7*	28.3	5.1	15.2	0.0
O=c1nc(N/N=C/c2c[nH]c3ccccc23)cn[nH]1	3.6	-10.4	-36.8	-49.8	-34.4	-0.1
Cc1cc(C)c2nc(NC(=O)c3ccc(OCC4CCCO4)cc3)sc2c1 (stereo unspecified)	4.6	52.8*	-11.7	-19.3	-25.8	0.1
SMILES	FN deposit inh	TWEAK Fn14 block	TROY NFkB inh	EWS-Fli block	LGR2 antag	Xi reactivation
Fc1cccc(Cc2c(-c3ccco3)nc3c4ccccc4ccn23)c1	9.2	51.4*	6.6	-107.3	-99.5	-0.1
Cc1sc2nc(SCc3ccc(C(=O)O)cc3)n(Cc3ccco3)c(=O)c2c1C	-9.2	38.0	60.5*	22.9	24.8	0.0
Cc1ccc(S(=O)(=O)N(C)C[C@H]2Oc3ccc(NC(=O)CCC(F)(F)F)cc3CC(=O)N([C@H](C)CO)C[C@@H]2C)cc1	/	/	/	3.9	2.6	-0.2
COC(=O)N/N=C/c1ccc([N+](=O)[O-])s1	5.1	0.3	-2.1	/	-20.9	0.2
COc1ccc(NC(=O)Nc2nc3ccccc3s2)cc1	-2.6	-21.5	-25.9	-115.2	-35.7	0.3
CCOc1cccc(C(=O)Nc2ccc3ccccc3c2)c1	-1.1	51.8*	15.3	32.1	65.9*	0.0
CSc1ccc(/C=C/C(=O)Nc2ccccc2)cc1	/	72.3*	42.2	5.4	76.6*	0.5
C[C@H](CO)N1C[C@H](C)[C@H](CN(C)Cc2ccc(C(=O)Nc3ccccc3N)cc2)Oc2ccc(NS(=O)(=O)c3ccc(F)cc3)cc2C1=O	-9.6	/	/	45.5	3.9	-1.1
O=C(COc1ccc(CO)cc1)Nc1ccc(F)cc1	/	1.2	-33.8	/	/	/
CCC(=O)Nc1ccc2c(c1)OC[C@@H](C)N(Cc1cccnc1)C[C@@H](C)[C@@H](OC)CN(C)C2=O	1.7	/	/	2.4	-18.0	-0.1
COc1ccc(/C=C2\CCC/C(=C\c3ccc(OC)c(OC)c3OC)C2=O)c(OC)c1OC	5.6	6.7	21.2	8.4	17.2	0.0
CCOC(=O)c1nc(Nc2ccc(Nc3ccccc3)cc2)c2ccccc2n1	-4.4	42.5	53.9*	-4.2	20.4	-0.9
O=S(=O)(c1ccc(Cl)cc1)c1cnc2ccccc2n1	-6.3	58.6*	12.6	6.3	30.0	0.1
O=[N+]([O-])c1ccc(/C=N/Nc2nc(N3CCCCC3)nc(N3CCCCC3)n2)cc1	-2.7	-4.4	-11.9	-3.5	/	0.0
CCCN(CCC)CCCNC(=O)CC(C(=O)N1CCc2ccccc21)n1ccnc1 (stereo unspecified)	-3.5	22.0	9.8	/	/	/
C=CCn1c(SCc2cc(C(C)=O)ccc2OCC)nc2ccccc2c1=O	22.5	32.9	16.8	53.9*	/	0.6
O=C(NC[C@H]1CC[C@H]2[C@H](CN2Cc2nccs2)O1)C1CCC1	/	/	/	0.0	/	/
COc1cc(OC)c(OC)cc1/C=C1\CCC/C(=C\c2cc(OC)c(OC)cc2OC)C1=O	8.3	56.1*	11.4	6.2	2.2	0.0
N#C/C(=C\c1ccc(N2CCCCC2)o1)C(=O)Nc1cccc(Br)c1	-303.7	8.5	21.4	/	-100.7	93.7*
COc1ccc(CN(C)C[C@@H]2Oc3ccc(NC(=O)Cc4cn(C)c5ccccc45)cc3CC(=O)N([C@H](C)CO)C[C@@H]2C)cc1	/	/	/	-9.0	-0.3	0.1

Bioassay records deposited in PubChem by several laboratories.
